Screening results: PubChem BioAssay, several laboratories
In the library only some 2.4% were active in any assay of this set; here they are far more common.
A3G deaminase: APOBEC3G DNA deaminase inhibitors, primary screen, biochemical, fluorescence, single-stranded DNA substrate, uHTS; recombinant A3G, ssDNA deamination FAM/TAMRA fluorescence; inhibition, % at 20 µM; 0.28% of 330,000 active; AID 493012, 2011;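 active means inhibition of at least 40% at 20 µM, with no more than 30% in the related APOBEC3A deaminase screen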
Target sequence (Q9HC16 whole entry, looked up): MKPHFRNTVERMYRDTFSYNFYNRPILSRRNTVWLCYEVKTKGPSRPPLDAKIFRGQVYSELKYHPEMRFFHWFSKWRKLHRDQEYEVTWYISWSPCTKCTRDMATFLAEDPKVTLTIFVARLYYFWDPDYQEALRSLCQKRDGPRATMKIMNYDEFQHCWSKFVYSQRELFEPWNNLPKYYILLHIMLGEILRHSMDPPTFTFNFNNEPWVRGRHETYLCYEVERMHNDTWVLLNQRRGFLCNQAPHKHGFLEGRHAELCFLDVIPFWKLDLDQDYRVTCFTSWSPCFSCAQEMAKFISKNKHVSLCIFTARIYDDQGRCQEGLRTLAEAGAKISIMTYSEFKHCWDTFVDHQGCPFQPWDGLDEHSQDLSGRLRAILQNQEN
M18AAP inhibitor: PfM18AAP inhibitors, malaria aminopeptidase, primary screen, biochemical, QFRET, recombinant enzyme. 1.2% of 290,000 active. AID 1822, 2009. inhibition, % at 7.35 µM. H-Glu-NHMec fluorogenic cleavage. M18 aspartyl aminopeptidase (Plasmodium falciparum 3D7);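 active means inhibition above the campaign mean inhibition over all tested compounds plus 3 SD, cut at about 28% in these data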
PfG6PD inh: PfG6PD enzyme inhibitors, primary screen, biochemical, fluorescence intensity, uHTS; glucose-6-phosphate dehydrogenase-6-phosphogluconolactonase (Plasmodium falciparum 3D7); PfGluPho enzyme, NADPH resazurin-diaphorase fluorescence; inhibition, % at 20 µM; 0.78% of 350,000 active;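 active means inhibition reaching at least a set limit at 20 µM in the primary screen, cut at about 59% in these data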
SUMO HTRF inh: inhibitors of in vitro SUMOylation cascade, primary screen, biochemical, HTRF, uHTS | SUMO-conjugating enzyme UBC9 (Homo sapiens), P63279 | HTRF SUMOylation assay, SAE1/SAE2 + UBC9 | inhibition, % at 35 µM | 0.36% of 290,000 active | AID 2006, 2009; in the data active means inhibition above about 50%, passing the limit was not always enough
APOBEC3A inh: APOBEC3A ssDNA deaminase inhibitors, primary screen, selectivity assay for APOBEC3G inhibitor project, biochemical, FAM/TAMRA oligo cleavage fluorescence; DNA dC->dU-editing enzyme APOBEC-3A (Homo sapiens), P31941; recombinant A3A, FAM/TAMRA ssDNA deamination fluorescence; inhibition, % at 20 µM; 0.41% of 330,000 active; AID 493011, 2011;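 active means at least 40% inhibition at 20 µM here, with at most 30% in a related deaminase screen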
HKDC1 inh: HKDC1 hexokinase inhibitors, primary screen, biochemical, fluorescence, uHTS; 0.16% of 340,000 active; inhibition, % at 20 µM; Q2TB90; recombinant HKDC1, G6PDH/diaphorase resazurin coupled fluorescence;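 active means inhibition above about 35% when tested at 20 µM, limit read from the data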
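Test system: HK5 enzyme. Quantity: 5 µg/mL HK5 final. Reagent: glucose and ATP substrates. Schedule: 90 min reaction incubation at room temperature, dark. Technique: resazurin-to-resorufin fluorescence via G6PDH and diaphorase coupling, 525/613 nm. Control set: DMSO wells with and without enzyme mix.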
PfGluPho conf: PfG6PD inhibitors, hit retest, confirmation, biochemical, fluorescence intensity, single concentration; shares compounds with PfG6PD inh; recombinant PfGluPho, NADPH-diaphorase-resazurin fluorescence; inhibition, % at 20 µM; 34% of 2,400 active;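 active means inhibition of at least 50% at 20 µM in any single replicate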
Diaph ctr 10uM: diaphorase inhibitors and chemical oxidizers, confirmation, counter-screen for P. falciparum G6PD inhibitor project, biochemical, fluorescence intensity, 10 µM NADPH | shares compounds with PfG6PD inh | AID 504862, 2011 | inhibition, % at 20 µM | 39% of 820 active | diaphorase-coupled resazurin reduction, NADPH 10 uM;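 active means average inhibition reaching 50% or more with the compound at 20 µM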;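 further: resorufin red fluorescence formed as diaphorase reduces resazurin using NADPH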
Diaph ctr 30uM: diaphorase inhibitors and chemical oxidizers, confirmation, counter-screen for P. falciparum G6PD inhibitor project, biochemical, fluorescence intensity, 30 µM NADPH | 29% of 820 active | inhibition, % at 20 µM | Diaphorase/resazurin coupled assay, resorufin fluorescence | shares compounds with PfG6PD inh;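 active means inhibition averaging 50% or more, tested at 20 µM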
Each line names hits and unclear results; the compound was inactive in the other large screens (follow-up assays come after a bar, where shown).

Cc1cc(C(=O)Nc2ccc(N3CCCC3)c(Cl)c2)ccc1[N+](=O)[O-]	PfG6PD inh 67 | PfGluPho conf inactive
NNc1nc(-c2ccccc2)cc(-c2ccccc2)n1	none
COc1cc(OC)c(OC)cc1/C=N/n1c(-c2n[nH]c3c2CCC3)n[nH]c1=S	none
Nc1nonc1N/N=C\c1ccccc1	none
O=S(c1ccccc1O)S(=O)c1ccccc1O (stereo unspecified)	PfG6PD inh 94 (no result: A3G deaminase, M18AAP inhibitor, SUMO HTRF inh, APOBEC3A inh) | PfGluPho conf 75 | Diaph ctr 10uM inactive | Diaph ctr 30uM inactive
COc1cccc(CC(=O)NCCCSc2ccccc2)c1	none
Cc1cc(O)c(C(C)C)cc1N=Cc1cc([N+](=O)[O-])ccc1O	PfG6PD inh 82 | PfGluPho conf inactive
Cc1ccc(S(=O)(=O)N2CCN=C2SCc2ccccc2)cc1	PfG6PD inh 69 | PfGluPho conf inactive
O=C(Nc1ccc2c(c1)OCCO2)c1cc2ccccc2o1	PfG6PD inh 72 | PfGluPho conf inactive
COc1ccc(CNC(=O)CCn2ccc3cc(S(=O)(=O)N4CCCC4)ccc32)cc1	none
S=c1[nH]nc(-c2cc(-c3ccccc3)n[nH]2)n1/N=C/c1ccc(Cl)c(Cl)c1	none (no result: SUMO HTRF inh)
CC(NC(=O)/C(C#N)=C/c1ccc([N+](=O)[O-])o1)c1ccccc1 (stereo unspecified)	PfG6PD inh 92 | PfGluPho conf 69 | Diaph ctr 10uM 64 | Diaph ctr 30uM 66
CCOc1ccc(NC(=O)CC2C(=O)NCCN2C(=O)Nc2ccccc2)cc1 (stereo unspecified)	none
COc1ccc([C@H]2/C=C\CN(C(=O)[C@H](Cc3ccccc3)NC(=O)OCC3c4ccccc4-c4ccccc43)CC(=O)N2Cc2ccc(F)cc2)cc1	none (no result: M18AAP inhibitor, SUMO HTRF inh)
O=C(CSCc1ccc(Cl)cc1)N/N=C/c1ccco1	PfG6PD inh 60 | PfGluPho conf inactive
COc1ccc2c(c1)CCc1cc(C(=O)N3CCN(c4ccc(N5CCOCC5)nn4)CC3)sc1-2	PfG6PD inh 77.4 | PfGluPho conf inactive
C/C(=N\Nc1nc2c(s1)CCCC2)c1ccc(Cl)cc1	PfG6PD inh 66 | PfGluPho conf inactive
N#C/C(=C\c1cccc(O)c1)C(=O)N1CCCCC1	none
CN(C)c1cccc2c1c(NC(=O)Nc1ccccc1)nn2C	none
Cc1ccc(C)c(C(=O)NCCN(C)C)c1	none
CCOC(=O)Cc1cc(=O)n2[nH]c(C(C)(C)C)cc2n1	PfG6PD inh 78 | PfGluPho conf 76 | Diaph ctr 10uM 64 | Diaph ctr 30uM inactive
O=C(c1cc(-c2ccc(Cl)cc2)n(-c2cc(Cl)ccc2Cl)n1)N1CCOCC1	PfG6PD inh 78 | PfGluPho conf inactive
